Target: T1, SvAS (fused anthranilate synthase, SvTrpEG) (Streptomyces venezuelae, UniProt O30589)
T1 sequence (O30589 1-623): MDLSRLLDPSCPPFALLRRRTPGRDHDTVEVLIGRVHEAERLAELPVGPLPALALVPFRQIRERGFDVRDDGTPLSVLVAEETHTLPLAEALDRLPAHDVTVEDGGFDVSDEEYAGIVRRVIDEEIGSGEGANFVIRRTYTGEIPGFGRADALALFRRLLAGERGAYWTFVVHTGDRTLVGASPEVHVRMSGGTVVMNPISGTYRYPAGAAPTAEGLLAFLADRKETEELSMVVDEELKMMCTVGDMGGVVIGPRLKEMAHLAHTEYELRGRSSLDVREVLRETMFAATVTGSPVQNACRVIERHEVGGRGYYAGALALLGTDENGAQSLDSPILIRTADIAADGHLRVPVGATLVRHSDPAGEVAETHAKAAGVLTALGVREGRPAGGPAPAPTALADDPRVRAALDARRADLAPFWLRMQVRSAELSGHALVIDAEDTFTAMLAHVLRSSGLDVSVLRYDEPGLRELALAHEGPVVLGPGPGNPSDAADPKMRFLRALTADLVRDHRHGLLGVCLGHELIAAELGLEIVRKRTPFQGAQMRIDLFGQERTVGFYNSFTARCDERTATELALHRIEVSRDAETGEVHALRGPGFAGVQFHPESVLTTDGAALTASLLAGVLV
Assay type: biochemical
Method in brief: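 His-tagged SvAS expressed in E. coli BL21(DE3)pLysS and purified on Ni-NTA. Assays at 30°C in 50 mM Tricine pH 7.5 with 12.5 mM MgCl2, 10 μg enzyme, 20 mM glutamine (saturating), 0.39–100 μM chorismate, and 2.5, 5, 10 or 20 μM test compound. Anthranilate fluorescence (ex 315/em 395 nm) converted via standard curve. Lineweaver-Burk plot assigned inhibition type; Ki from fit to that equation.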

Ki: 11.1 ± 0.1 µM
Structure (SMILES): N[C@@H](Cc1c[nH]c2ccccc12)C(=O)O [tryptophan]

From PMC4303589 (Molecular and cellular biochemistry, 2014)
